# Reference: ChEMBL document CHEMBL4350958, “Rational Design of Short Peptide Variants by Using Kunitzin-RE, an Amphibian-Derived Bioactivity Peptide, for Acquired Potent Broad-Spectrum Antimicrobial and Improved Therapeutic Potential of Commensalism Coinfection of Pathogens” (J Med Chem, 2019)
# Activity calls are given as the source filed them. The rule behind the calls is not given here.
# Assays:
# Candida albicans [1] = assay: Fungicidal activity against Candida albicans cgmcc2.2086 incubated for 48 hrs followed by replating on YM agar plate and measured after 48 hrs; format: functional
# Outline: (§1)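 Yeast diluted in MOPS-buffered RPMI 1640 to (0.5–1) × 10^3 CFU/mL (CLSI M27-A2, modified) and mixed 1:1 with peptide serially diluted in 0.2% BSA. After 48 h at 28 °C, 50 μL per well was plated on YM agar and incubated 48 h at 28 °C. MFC taken as the lowest concentration killing ≥99.9% of cells. Three or more independent experiments, triplicate wells.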
# Candida albicans [2] = assay: Antifungal activity against Candida albicans cgmcc2.2086 measured after 48 hrs by broth microdilution method; format: functional; conditions: cgmcc2.2086, 48 h
# Outline: (§2)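 Modified CLSI M27-A2 microdilution. Yeast colonies were diluted in MOPS-buffered RPMI 1640 to a final (0.5–1) × 10^3 CFU mL−1 and mixed with an equal volume of peptide serially diluted in 0.2% BSA. After 48 h at 28 °C, MIC was read at A492 as the lowest concentration inhibiting 95% of growth. At least three independent experiments, each with three technical replicates.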
# Candida albicans [3] = assay: Antifungal activity against Candida albicans cgmcc2.2086 infected in C57BL/6 mouse model of keratitis assessed as reduction in fungal colonies in eyeballs at 1 mg/ml administered as topical eye drop every 5 mins for first 4 hrs and every 30 mins for next 7 hrs measured post-last dose by agar plate method relative to control; format: functional; parameters: scale not given: the % may be the effect or the level left
# Candida albicans [4] = assay: Antifungal activity against Candida albicans cgmcc2.2086 infected in C57BL/6 mouse model of keratitis assessed as appearance of transparent irises at 1 mg/ml administered as topical eye drop every 5 mins for first 4 hrs and every 30 mins for next 7 hrs measured post-last dose; format: functional, organism-based
# Candida tropicalis [5] = assay: Fungicidal activity against Candida tropicalis cgmcc2.1975 incubated for 48 hrs followed by replating on YM agar plate and measured after 48 hrs; format: functional; outline: as §1
# Candida albicans [6] = assay: (§3) Antifungal activity against Candida albicans cgmcc2.2086 infected in C57BL/6 mouse model of keratitis assessed as reduction in clinical score at 1 mg/ml administered as topical eye drop every 5 mins for first 4 hrs and every 30 mins for next 7 hrs measured post-last dose; format: functional, organism-based
# Candida albicans [7] = assay: Antifungal activity against Candida albicans cgmcc2.2086 infected in C57BL/6 mouse model of keratitis assessed as appearance of transparent corneas at 1 mg/ml administered as topical eye drop every 5 mins for first 4 hrs and every 30 mins for next 7 hrs measured post-last dose; format: functional, organism-based
# Candida parapsilosis [8] = assay: Fungicidal activity against Candida parapsilosis cgmcc2.3989 incubated for 48 hrs followed by replating on YM agar plate and measured after 48 hrs; format: functional; outline: as §1
# Candida parapsilosis [9] = assay: Antifungal activity against Candida parapsilosis cgmcc2.3989 measured after 48 hrs by broth microdilution method; format: functional; conditions: Lodderomyces parapsilosis, cgmcc2.3989, 48 h; outline: as §2
# Candida albicans [10] = assay: as §3, with “fungal hyphae extention into corneal stroma” for “clinical score”, “dose by periodic acid schiff staining-based histological analysis” for “dose”; format: functional, organism-based
# Candida tropicalis [11] = assay: Antifungal activity against Candida tropicalis cgmcc2.1975 measured after 48 hrs by broth microdilution method; format: functional; conditions: cgmcc2.1975, 48 h; outline: as §2
# Candida albicans [12] = assay: as §3, with “fungal hyphae infiltration into corneal stroma” for “clinical score”, “dose by periodic acid schiff staining-based histological analysis” for “dose”; format: functional, organism-based
structure (smiles),measurement,setting,value
C[C@@H]1[C@H](O)[C@@H](C)/C=C/C=C/C=C/C=C/C=C/C=C/C=C/[C@H](O[C@@H]2O[C@H](C)[C@@H](O)[C@H](N)[C@@H]2O)C[C@@H]2O[C@](O)(C[C@@H](O)C[C@@H](O)[C@H](O)CC[C@@H](O)C[C@@H](O)CC(=O)O[C@H]1C)C[C@H](O)[C@H]2C(=O)O [AMPHOTERICIN B],MFC<=99.9,Candida albicans [1],2 µM
same,MIC95,Candida albicans [2],1 µM
same,Activity,Candida albicans [3],<=80%
same,Activity,Candida albicans [4],Active
same,MFC<=99.9,Candida tropicalis [5],2 µM
same,Activity,Candida albicans [6],Active
same,Activity,Candida albicans [7],Active
same,MFC<=99.9,Candida parapsilosis [8],4 µM
same,MIC95,Candida parapsilosis [9],2 µM
same,Activity,Candida albicans [10],Active
same,MIC95,Candida tropicalis [11],1 µM
same,Activity,Candida albicans [12],Active
